In the library only some 3.1% were active in any assay of this set; here they are far more common.
HKDC1 inh = inhibitors of human hexokinase HKDC1. Q2TB90. recombinant HKDC1, G6PDH/diaphorase resazurin coupled fluorescence. inhibition, % at 20 µM. hit rate 0.16% among 340,000. AID 493160;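 active = inhibition above about 35% when tested at 20 µM, limit read from the data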;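 note: plate controls were DMSO wells with enzyme for no effect and DMSO wells lacking enzyme for full effect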
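Test system: recombinant HKDC1 (HK5) hexokinase enzyme, produced in-house / Doses: 20 µM test compound, 1% DMSO / Timing: 90 min, room temperature / Detection: G6PDH/diaphorase-coupled fluorescence, 1 mM NADP, 100 µM resazurin, 525/613 nm / Control set: DMSO wells with and without enzyme mix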
HSF-1 act = increases HSF-1 driven luciferase reporter signal | NIH3T3-HGL HSF-1 luciferase reporter, MG132, 8 h; 100% = twice DMSO control signal | activation, % at 9 µM | hit rate 1.7% among 300,000;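 active = mean replicate activation of at least 50% with a set share of replicates each reaching 50%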;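 note: 0% = median of the neutral control wells and 100% = twice that signal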
Hsp70 act = switches on Hsp70 transcription. HeLa Hsp70 promoter luciferase reporter, luminescence; scaled: vehicle 0, proteasome-inhibitor control 100%. activation, % at 10 µM. hit rate 0.04% among 200,000;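 active = activation above the mean across all tested compounds plus 3 SD, cutoff set per campaign, cut at about 5.5% in these data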;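 note: 100% = MG132 at 30 µM as the positive control and 0% = DMSO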
HSP90 refold inh = blocks HSP90-mediated luciferase refolding in reticulocyte lysate. Rabbit reticulocyte lysate, luciferase refolding luminescence, 3 h. hit rate 0.91% among 290,000. inhibition, % at 5.6 µM;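 active = inhibition above the screen-wide mean plus 3 SD, computed separately per campaign, cut at about 16% in these data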;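 note: 0% = DMSO wells and 100% = 60 µM geldanamycin wells; inhibitors lower the luminescence because luciferase stays unfolded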
HSF1 inhib = HSF1 inhibition. NIH3T3-HGL HSE-luciferase, MG132-induced, luminescence 8 h; stronger effect = lower value. activity change, negative = inhibition, % at 7.5 µM (by protocol). hit rate 0.77% among 300,000;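 active = more than half of replicate wells show activity change below -50%, luminescence cut by over half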;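 note: luciferase reports HSF-1 transcriptional activity via heat shock element; 0% = median of DMSO wells and -100% = zero luminescence signal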
TbHK1 inh = T. brucei hexokinase 1 inhibition. recombinant TbHK1, G6PDH-coupled NADH A340. inhibition, % at 10 µM. hit rate 0.11% among 220,000;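 active = inhibition of 50% or more in the single-dose primary screen; inactive = inhibition below 50%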
* = called active by the depositor; x = no result shown.

SMILES	HKDC1 inh	HSF-1 act	Hsp70 act	HSP90 refold inh	HSF1 inhib	TbHK1 inh
CCC(c1nnnn1CCc1ccccc1)N(Cc1ccco1)Cc1cc2c(C)ccc(C)c2[nH]c1=O (configuration not stated)	-2	128*	-1	0	75	-12
Nc1c(Br)cc2c([nH]c(=O)c3ccccc32)c1Br	7	-8	x	x	-8	x
Cc1cccc(N=Nc2c(C)c(C#N)c(O)[nH]c2=O)c1	1	54*	0	2	21	-12
Cc1ccc(CNC(=O)CCSCc2ccccc2F)cc1	-2	3	x	3	-5	x
Cc1ccccc1Oc1nc2ccccn2c(=O)c1/C=C(\C#N)C(=O)Nc1c(C)n(C)n(-c2ccccc2)c1=O	-9	5	0	-1	6	-13
C=CCOc1ccc(C=CC(=O)c2c(O)c(OC)c(OC)c(OC)c2OC)cc1	14	x	x	x	x	x
O=C(CCNc1ccc(F)cc1)c1cc2ccccc2o1	4	45	0	-9	40	0
COc1ccc(CNC(=O)C2CCN(S(=O)(=O)c3ccc4c(c3)C(C)(C)C(=O)N4C)CC2)cc1	-3	-88	x	4	-84*	x
Cc1cc(Br)ccc1OCC(=O)N1CCCCCC1	0	16	0	5	7	1
Brc1cccc(-c2nnc(-c3ccccc3)o2)c1	4	x	0	5	x	1
O=C(N/N=C/c1ccccc1Cl)c1n[nH]c2c1CCCC2	-9	-72	0	20*	-67*	19
O=C(Nc1ccccc1N1CCCC1)c1cc(=O)[nH]c2ccccc12	-6	x	x	x	x	x
O=c1/c(=C/c2ccccc2)sc2nnc(-c3cccs3)n12	1	64*	x	0	27	-23
COc1ccc(CN(C)C(=O)CSc2nnc(C3CC3)n2C2CC2)cc1	1	x	x	x	x	x
CC(=O)N1c2cc3ccccc3cc2N(C(C)=O)c2cc3ccccc3cc21	-2	x	x	x	x	x
Cc1ccc(C)c(N2N=C(C(=O)Nc3ccc(N4CCOCC4)cc3)CCC2=O)c1	-1	x	x	x	x	x
O=C(/C=C/c1ccc(O)cc1)c1ccccc1	3	84*	x	2	40	-47
CN(NS(=O)(=O)c1ccccc1)C(=O)c1ccccc1	1	x	x	x	x	x
CCC1CCCCN1S(=O)(=O)c1ccc(-n2cnnn2)c(C)c1 (configuration not stated)	-4	3	x	-2	0	x
CC(C)CNC(=S)N(CCO)Cc1cc2cc3c(cc2[nH]c1=O)OCO3	3	-3	x	-1	-7	x
CCOC(=O)Cn1c(CN2CCN(c3cccc(Cl)c3)CC2)nc2c1c(=O)[nH]c(=O)n2C	-3	-65	0	0	-55*	2
Cc1ccc(S(=O)(=O)N(C)c2c(C)ccc(S(=O)(=O)N3CCN(C)CC3)c2C)cc1	17	-70	0	-3	-60*	-10
N#Cc1ccccc1NC(=O)COc1ccc2c(c1)OCO2	-4	88*	x	4	41	x
Cc1ccc(C)c(OCCC(=O)OCc2csc(CC(=O)Nc3ccccc3C)n2)c1	1	x	x	x	x	x
CC1CCN(S(=O)(=O)c2ccc3c(c2)N(CC(=O)NCCCN2CCCCC2C)C(=O)CS3)CC1 (configuration not stated)	1	-7	x	-7	-2	x
SMILES	HKDC1 inh	HSF-1 act	Hsp70 act	HSP90 refold inh	HSF1 inhib	TbHK1 inh
CCCC(CCC(=O)Nc1nccs1)C(=O)O (configuration not stated)	-7	53*	0	-3	7	-1
CCOc1cccc(-c2c(C(=O)N/N=C/c3ccc(C)o3)nnn2-c2nonc2N)c1	-4	-74	x	-2	-68*	x
O=C(NC(=S)N1CCCCC1CO)c1cc(Br)ccc1Cl (configuration not stated)	4	x	x	x	x	x
COc1cc(C(O)P(=O)(OC2CCCCC2)c2ccc(N(C)C)cc2)cc(OC)c1OC (configuration not stated)	-2	57*	0	0	28	3
O=C(O)CCNS(=O)(=O)c1ccccc1C(F)(F)F	-2	-68	0	0	-60*	5
O=C(O)CSc1nnc(-c2cccc(S(=O)(=O)N3CCOCC3)c2)n1-c1ccc(F)cc1	-3	x	x	x	x	x
CN(C)c1ccc(/C=N/NC(=S)NCc2ccccc2)cc1	2	55*	0	-1	16	-15
CN(C)c1ccc(/C=N/NC(=O)c2ccc3c(c2)OCO3)cc1	-2	3	x	-1	9	x
CC1(C)C2(C#N)C(=O)NC(=O)C12C#N (configuration not stated)	-8	x	x	x	x	x
Cc1ccc(-c2nc3ccccc3[nH]2)s1	10	51*	0	6	31	-33
COc1c(N2CCN(C(=S)NC3CC4CCC3C4)C(C)C2)c(F)cc2c(=O)c(C(=O)O)cn(C3CC3)c12 (configuration not stated)	3	-68	x	-1	-55*	-56
CC[N+]1(C)CCC(O)(c2ccc(OC)cc2)C(C(=O)c2ccc(OC)cc2)C1 (configuration not stated)	1	x	x	x	x	x
CC(C)(C)c1ccc(C(=O)c2c[nH]c(C(=O)NCCc3ccccn3)c2)cc1	-6	-6	0	16*	0	2
Cc1ccc(C(=O)NCCOc2cccc(C)c2)cc1	-3	59*	0	-3	34	-3
Cc1ccc(S(=O)(=O)N(C)C[C@@H]2Oc3ccc(NS(C)(=O)=O)cc3CC(=O)N([C@H](C)CO)C[C@@H]2C)cc1	-9	x	x	x	x	x
CN1C(=O)C(C)(C)c2cc(S(=O)(=O)N3CCC(C(=O)NCc4ccc(Cl)cc4)CC3)ccc21	-7	66*	x	9	37	x
Cc1ccccc1C(=O)NCCSc1ccccc1	-9	54*	0	3	29	-8
O=C(O)c1ccc(Nc2nc(-c3cc4ccccc4oc3=O)cs2)cc1O	13	65*	0	-2	22	-3
CCn1cc([N+](=O)[O-])c(C(=O)Nc2ccn(Cc3ccccc3)n2)n1	17	-2	0	5	-14	-4
COc1ccc(-c2csc(Nc3cccc(C)n3)n2)cc1C	3	98*	x	-1	42	x
Cc1ccc(S(=O)(=O)CC(=O)Nc2ccc(S(=O)(=O)Nc3onc(C)c3C)cc2)cc1	-3	-88	0	0	-84*	-4
O=C(NC1CCCN(Cc2ccccc2F)C1)c1cccs1 (configuration not stated)	-1	62*	x	2	32	x
O=C(NCCCN1CCCC1=O)C1CCC(CNS(=O)(=O)c2ccc(Cl)cc2)CC1 (configuration not stated)	-2	4	x	-2	1	x

Compound activity from PubChem.
